WT yeast gro inh – growth inhibition of WT strain, primary screen, mitochondrial fusion inhibitor project, WT and mutant strains, chemical genetic; mitochondrial fusion phenotypic screen; inhibition, % at 10 µM; 190,000 compounds, 2.1% hits; AID 1362, 2008; in the data active = inhibition above about 58%; tested in S. cerevisiae
Efflux pump inh – inhibitors of Candida efflux pumps in yeast, primary screen, S. cerevisiae, Nile Red, multiplex; inhibition, % at 10 µM; S. cerevisiae Candida pump triplex; AID 485275, 2010; 330,000 compounds, 0.44% hits;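 active = plate passing quality check with inhibition over a set limit, or well fluorescence over plate mean plus 4 SD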;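 also: Nile Red retained in pooled yeast measured as flow cytometry median fluorescence; 0% = buffer negative control and 100% = Enniatin B positive control; higher means more Nile Red kept so more efflux inhibition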
T cruzi repl – inhibitors of intracellular T. cruzi growth, primary screen, luminescence, NIH3T3 host cells | T. cruzi beta-gal in NIH3T3, 90 h | inhibition, % (no concentration beside the values) | AID 1885, 2009 | 300,000 compounds, 1.4% hits;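 active = mean inhibition across valid replicates above about 55%, limit read from the data; inconclusive = mean below that limit but half or more replicates reach it; inactive = mean below it, under half of replicates reach it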;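 also: signal also drops with host cell toxicity which is not excluded here; 0% = plate median of DMSO wells and 100% = zero luminescence signal; higher percent means less beta-gal luminescence so fewer parasites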
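System – NIH/3T3 host cells with β-galactosidase reporter T. cruzi · Doses – single 50 nL compound addition per well in DMSO · Reagent – 5000 T. cruzi trypomastigotes/well · Medium – Low-serum DMEM with 2% FBS · Timing – ≥90 h infection period, 3 h prior cell attachment · Evaluation – parasite load inhibition, % · Technique – GalScreen luminescence, 60 min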
SUMO Mot1 rescue – yeast Mot1-301 growth rescue at high temperature, primary screen, SUMOylation pathway inhibitor project, S. cerevisiae, ATP luminescence, 38.5C | S. cerevisiae Mot1-301 growth rescue; percent above DMSO median, 100 means doubled | growth rescue, % at 18.8 µM | 320,000 compounds, 1% hits;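 active = every valid replicate shows activation above 250% relative to neutral control wells; inactive = the rest, any valid replicate at or below 250%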;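 also: OY570 slx delta 5 strain wells were the positive control but not used for scaling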
Beta cell apopt – inhibitors of cytokine-induced beta cell apoptosis, primary screen, luminescence; INS-1E cytokine-induced death, ATP luminescence, 48 h; percent of positive-control rescue, neutral wells zero; protection from apoptosis, % (concentration not given with the values); 300,000 compounds, 0.8% hits; AID 435005, 2010;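 active = Every replicate reaches about 75%, or at least half do and their mean reaches it too, limit read from the data; inconclusive = At least half of replicates reach the limit but their mean does not; inactive = Under half of replicates reach the limit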;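 also: 0% = cytokine-treated negative control wells and 100% = positive control rescue; higher means more ATP so stronger rescue from cytokine killing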
CSC inhib – cancer stem cell viability inhibitors, primary screen, luminescence. AID 2717, 2010. inhibition, % at 7.5 µM. 300,000 compounds, 1.1% hits. cancer stem cell-like cells viability; in the data active = inhibition above about 75%; inconclusive = no clear call, values can overlap the other calls; tested in HMLE shEcad cells
An asterisk follows results filed as active; u = inconclusive; x = not tested or not shown; + = active, no number. The list is not random: actives were taken first. Their share in the collection is about 4.8%.

SMILES	WT yeast gro inh	Efflux pump inh	T cruzi repl	SUMO Mot1 rescue	Beta cell apopt	CSC inhib
CCC(C)Nc1c([N+](=O)[O-])cc(C)cc1[N+](=O)[O-] (configuration not stated)	67*	0	-14	21	-5	-4
CN(C)CC#Cc1cncc(C(=O)NNC(=O)Nc2ccc(Cl)cc2)c1	x	0	-4	0	-2	6
C=C(C)COc1ccc(-c2n[nH]c(C)c2-c2ccc(OC)cc2)c(O)c1	34	0	0	13	29	+
CC(=O)Oc1ccc(C(=O)NCc2ccco2)cc1	x	0	-17	-2	x	-9
CC(C)c1nc(-c2ccccc2)c(-c2ccccc2)[nH]1	-2	0	4	-3	88*	-3
CCN(C[C@H]1N[C@@](C)(C(=O)OC)[C@H]2C(=O)N(C)C(=O)[C@@H]12)S(=O)(=O)c1ccc(-c2ccccc2)cc1	x	0	x	-15	-6	x
CSCC[C@H](NC(=O)[C@@H]1CSC2c3ccccc3C(=O)N21)C(=O)NCc1ccco1 (some centres not stated)	x	0	-4	2	-3	0
Cc1[nH]n2c(=O)cc(C(C)(C)C)nc2c1-c1ccccc1	12	0	59*	16	52	0
CCCC[C@H]1COCCS(=O)(=O)N1Cc1ccc(Br)cc1	x	0	11	31	-8	0
Cc1ccc(NNC(=O)c2ccno2)cc1Cl	x	0	28	152	99*	97*
CC(=O)c1ccc(-n2cc(-c3ccc(C(C)(C)C)cc3)[n+]3c2SCCC3)cc1	13	0	68*	64	50	x
O=C(CCC(=O)N1CCN(c2ccc(O)cc2)CC1)c1ccc(Br)cc1	x	0	39	180	5	101*
COc1ccc(CCn2c(-c3ccco3)nc3nc4ccccc4nc32)cc1	13	0	27	245	5	-1
FC(F)(F)c1cccc(NC(=S)NC(c2ccccc2)c2ccccc2)c1	11	0	60*	0	44	36
CC(/C=N/n1c(-c2ccco2)n[nH]c1=S)=C\c1ccccc1	73*	0	-6	11	-8	1
CSCCC(NS(=O)(=O)c1ccccc1F)C(=O)NC(C)c1ccccc1 (configuration not stated)	-7	0	-4	-4	-3	-11
O=C(O)CN1C(=O)/C(=C\c2ccccc2OCc2ccc(Cl)cc2)SC1=S	x	0	1	97	-4	10
Cc1ccccc1OCCCc1c(C)n[nH]c1C	x	0	-10	-8	4	-13
Cc1cc(C)nc(N2CCCC(C(=O)NCc3cccs3)C2)n1 (configuration not stated)	70*	0	2	26	-18	-16
Cc1cccc(Nc2nc(N)nc(CCl)n2)c1	x	0	68*	18	-10	10
COc1ccc(CCNC(=O)c2cccc(C(=O)NCCc3ccc(OC)cc3)n2)cc1	x	0	15	-3	2	11
O=C1/C(=C/c2cccnc2)SC(=S)N1CCc1ccccc1	x	0	-45	-10	-22	5
Clc1ccc(-c2csc(Nc3ccccc3)[n+]2Cc2ccco2)c(Cl)c1	72*	x	45	x	x	x
COc1ccc(-c2cc(C(=O)Nc3cccc(Cl)c3)no2)cc1	x	0	1	90	4	4
CC(C)N1CCN(Cc2ccc3c(c2)Cc2ccccc2-3)CC1CCO (configuration not stated)	10	0	58*	-21	-1	36
SMILES	WT yeast gro inh	Efflux pump inh	T cruzi repl	SUMO Mot1 rescue	Beta cell apopt	CSC inhib
COc1ccc(-c2nc3c(c(=O)[nH]c(=O)n3Cc3ccccc3)n2Cc2ccccc2)cc1	39	0	61*	-24	4	7
N=c1c(S(=O)(=O)c2ccccc2)cc2c(=O)n3ccccc3nc2n1Cc1ccco1	3	0	16	1	-21	-2
S=c1[nH]ncn1/N=C/c1cccc(Oc2ccccc2)c1	73*	0	6	10	2	17
O=C(NNC1CC(=O)N(c2ccccc2)C1=O)c1ccco1 (configuration not stated)	-2	0	2	10	-7	-12
Cc1ccc(-c2nn(-c3ccccc3)cc2CO)cc1	x	0	1	6	-5	9
O=C(N[C@@H](Cc1ccccc1)C(=O)OCc1ccccc1)c1nc[nH]c1C(=O)N1CCc2ccccc2C1	x	0	-18	18	-11	5
S=c1nc2c(n[nH]1)c1ccccc1n2CCc1ccccc1	x	0	66*	-6	18	2
CCOC(=O)CNC(=O)CSc1nnc(CCc2nc3ccccc3[nH]2)n1C	x	0	-2	38	-1	-13
COc1ccccc1C1C(C#N)=C(N)N(N(C)C)C2=C1C(=O)CC(C)(C)C2 (configuration not stated)	x	0	16	-6	2	-7
Cc1nn(-c2ccc3ccccc3c2)c(=O)c2ccccc12	3	0	-13	1	4	-3
COCn1ccnc1C(O)(c1ccc(OC)cc1)c1ccc(OC)cc1	-16	0	-13	-2	-10	-1
CC1CCCC(C)N1C(=O)Cn1cnc2cc([N+](=O)[O-])ccc2c1=O (configuration not stated)	-2	0	9	6	2	7
O=C(Nc1nc2ccccc2n1Cc1ccccc1)c1ccc(COc2ccccc2[N+](=O)[O-])o1	-9	0	68*	-10	24	x
CCc1nn2c(NCCOC)cc(C)nc2c1-c1ccc(F)cc1	20	0	25	1	-4	1
Cc1cc2cc(CCNC(=O)c3ccc(Br)o3)c(=O)[nH]c2cc1C	96*	0	4	17	-5	13
Cc1ccc(Cn2c(=N)n(CC(=O)c3ccccc3)c3ccccc32)cc1	50	0	-2	3	98*	14
CC(=O)N1c2ccc3ccccc3c2C(C)CC12CCCCC2 (configuration not stated)	87*	0	7	x	5	x
CCOc1ccc(NS(=O)(=O)c2cc(OC)ccc2OC)cc1	12	0	-3	11	0	-15
